Source: ChEMBL document CHEMBL1121598, “Acylthioxanthenes: agents which selectively reduce decerebrate rigidity in the cat” (1980)

How the values were obtained:
Type in all cases: functional
Felis catus [1] = experiment: Reduction of the integrated electromyographic response by 50% in cat after intravenous administration
Summary of the method: (§1)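 Intercollicular decerebration of cats (midbrain sectioned between colliculi) under halothane, anesthesia then stopped; ≥1 h later, integrated EMG of quadriceps recorded in response to controlled stretches. Drug infused iv in saline in graded doses, stretch response repeated; dose (μmol/kg iv) reducing stretch response by 50% determined.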

Felis catus [2] = experiment: Reduction of the integrated electromyographic response by 50% in cat after peroral administration
Mus musculus = experiment: Reduction of locomotor activity count to 50% of the control in mouse after oral administration
Summary of the method: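 Mouse locomotor activity by Dews method, modified: drug given orally, activity measured for 5 min starting 1 h later. Dose (μmol/kg po) reducing locomotor activity count to 50% of control determined.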

[3] = Ratio of motor activity and activity A
Felis catus [4] = experiment: Dose of compound to reduce the integrated electromyographic response by 50% in cat after peroral administration; Range is 5.5-13.7
Felis catus [5] = experiment: Dose of compound to reduce the integrated electromyographic response by 50% in cat after intravenous administration; value from second experiment.; summary of the method: as §1
Felis catus [6] = experiment: Dose of compound to reduce the integrated electromyographic response by 50% in cat after peroral administration; Range is 5.1-12.5

| SMILES | Activity A (Felis catus [1]) [µM/kg] | Activity B (Felis catus [2]) [µM/kg] | Locomotor activity (Mus musculus) [µM/kg] | Ratio [3] | Activity B (Felis catus [4]) [µM/kg] | Activity A (Felis catus [5]) [µM/kg] | Activity B (Felis catus [6]) [µM/kg] |
| --- | --- | --- | --- | --- | --- | --- | --- |
| CN(C)CC/C=C1/c2ccccc2C=Cc2ccc(Cl)cc21 | 4.01 | >6.1 | 103 | 26 |  |  |  |
| CC(=O)c1ccc2c(c1)C(CCCN(C)C)c1ccccc1S2 (configuration not stated) | 0.9 |  | 57 | 63 | 5.5 |  |  |
| CCC(=O)c1ccc2c(c1)C(O)(CC1CCN(C)CC1)c1ccccc1S2 (configuration not stated) | 19.39 |  | >485 | > 25 |  |  |  |
| CC(=O)c1ccc2c(c1)N(CCCN(C)C)c1ccccc1S2 [ACEPROMAZINE] | 0.03 | 1 | 11 | 393 |  |  |  |
| CC(=O)c1ccc2c(c1)/C(=C\CCN(C)C)c1ccccc1S2 | 0.54 | <5.4 | 33 | 60 |  |  |  |
| CC(/C=C1/c2ccccc2Sc2ccc(C(=O)C(C)C)cc21)CN(C)C (configuration not stated) | 0.67 |  | 145 | 216 |  |  |  |
| CC(=O)c1ccc2c(c1)C(O)(CC(C)CN(C)C)c1ccccc1S2 (configuration not stated) | 3.17 |  |  |  |  | >21.18 |  |
| CCC(=O)c1ccc2c(c1)C(CCCN(C)C)c1cc(Cl)ccc1S2 (configuration not stated) | 6.17 |  | 343 | 56 |  |  |  |
| CCC(=O)c1ccc2c(c1)/C(=C\CCN(C)C)c1ccccc1S2 (stereo in doubt; 35) [listing 1 of 2 here] | 0.45 | 1.9 | 339 |  |  |  |  |
| CC(=O)c1ccc2c(c1)N(CC(C)CN(C)C)c1cc(Cl)ccc1S2 (configuration not stated) | 0.32 | 1 | 161 | 506 |  |  |  |
| CC(CN1c2ccccc2Sc2ccc(S(=O)(=O)N(C)C)cc21)N(C)C (configuration not stated) [FONAZINE] | 4.67 | 8.1 | 860 | 184 |  |  |  |
| CCC(=O)c1ccc2c(c1)C(=C1CCN(C)CC1)c1ccccc1S2 | 0.68 |  | 96 | 141 |  |  |  |
| CCC(=O)c1ccc2c(c1)/C(=C\CCN(C)C)c1ccccc1S2 (stereo in doubt; 36) [listing 1 of 2 here] |  |  |  | 800 |  |  |  |
| CC(=O)c1ccc2c(c1)/C(=C\CCN(C)C)c1cc(Cl)ccc1S2 (stereo in doubt; 33) [listing 1 of 2 here] |  |  |  | 168 |  |  |  |
| CC(=O)c1ccc2c(c1)/C(=C\C(C)CN(C)C)c1cc(Cl)ccc1S2 (configuration not stated) | 1.19 |  | 192 | 161 |  |  |  |
| CCCCC(=O)c1ccc2c(c1)/C(=C\C(C)CN(C)C)c1ccccc1S2 (configuration not stated) | 3.29 |  | 132 | 40 |  |  |  |
| CCCCC(=O)c1ccc2c(c1)/C(=C\CCN(C)C)c1ccccc1S2 | 1.35 |  |  |  |  |  |  |
| CCC(=O)c1ccc2c(c1)/C(=C\CCN1CCOCC1)c1ccccc1S2 | 0.27 |  | 125 | 463 |  |  |  |
| CCCC(=O)c1ccc2c(c1)/C(=C\CCN(C)C)c1ccccc1S2 | 1.5 |  | >501 | 334 |  |  | 5.1 |

| SMILES | Activity A (Felis catus [1]) [µM/kg] | Activity B (Felis catus [2]) [µM/kg] | Locomotor activity (Mus musculus) [µM/kg] | Ratio [3] | Activity B (Felis catus [4]) [µM/kg] | Activity A (Felis catus [5]) [µM/kg] | Activity B (Felis catus [6]) [µM/kg] |
| --- | --- | --- | --- | --- | --- | --- | --- |
| CC(C)C(=O)c1ccc2c(c1)/C(=C\CCN(C)C)c1ccccc1S2 | 0.4 |  | 89 | 218 |  |  |  |
| CCC(=O)c1ccc2c(c1)/C(=C\C(C)CN(C)C)c1cc(Cl)ccc1S2 (configuration not stated) | 1.3 | >9.3 | 534 | 411 |  |  |  |
| CC(=O)c1ccc2c(c1)/C(=C\CCN(C)C)c1cc(Cl)ccc1S2 (stereo in doubt; 33) [listing 2 of 2 here] | 0.53 | >5.4 | 89 |  |  |  |  |
| CN(C)CCCN1c2ccccc2Sc2ccc(Cl)cc21 [CHLORPROMAZINE] | 0.25 | 2 | 39 |  |  |  |  |
| CCC(=O)c1ccc2c(c1)/C(=C\C(C)CN(C)C)c1ccccc1S2 (configuration not stated) | 0.52 | >5.2 | 261 | 501 |  |  |  |
| CCC(=O)c1ccc2c(c1)/C(=C\C(CC)CN(C)C)c1ccccc1S2 (configuration not stated) | 4.14 |  | 280 | 68 |  |  |  |
| CCC(=O)c1ccc2c(c1)/C(=C\CCN(C)C)c1cc(Cl)ccc1S2 | 1.08 | >9.6 | 695 | 644 |  |  |  |
| CN(C)CC/C=C1/c2ccccc2Sc2ccc(Cl)cc21 [CHLORPROTHIXENE] | 0.39 | 2.1 | 11 | 28 |  |  |  |
| CCCC(=O)c1ccc2c(c1)/C(=C\C(C)CN(C)C)c1ccccc1S2 (configuration not stated) | 1.22 |  | 195 | 160 |  |  |  |
| CC(=O)c1ccc2c(c1)/C(=C\CCN(C)C)c1cc(Cl)ccc1S2 (stereo in doubt; 32) [listing 1 of 2 here] |  |  |  | 119 |  |  |  |
| CC(=O)c1ccc2c(c1)/C(=C\CCN(C)C)c1cc(Cl)ccc1S2 (stereo in doubt; 32) [listing 2 of 2 here] | 0.81 |  | 96 |  |  |  |  |
| CCC(=O)c1ccc2c(c1)/C(=C\C(C)CN1CCOCC1)c1ccccc1S2 (configuration not stated) | 6.5 |  | >659 | > 101 |  |  |  |
| CC(=O)c1ccc2c(c1)/C(=C\C(C)CN(C)C)c1ccccc1S2 (configuration not stated) | 1.31 |  | 94 | 72 |  |  |  |
| CCC(=O)c1ccc2c(c1)/C(=C\CCN(C)C)c1ccccc1S2 (stereo in doubt; 36) [listing 2 of 2 here] | 0.15 | 1.8 | 120 |  |  |  |  |
| CCC(=O)c1ccc2c(c1)/C(=C\CCN(C)C)c1ccccc1S2 (stereo in doubt; 35) [listing 2 of 2 here] |  |  |  | 753 |  |  |  |
| CCCC(=O)c1ccc2c(c1)N(CC(C)CN(C)C)c1ccccc1S2 (configuration not stated) | 0.65 | 1.2 | 136 | 209 |  |  |  |
| CC(=O)c1ccc2c(c1)C(CC(C)CN(C)C)c1ccccc1S2 (configuration not stated) | 2.08 | >13 | 377 | 181 |  |  |  |
| CCC(=O)c1ccc2c(c1)/C(=C\CCN1CCN(C)CC1)c1ccccc1S2 | 0.67 |  | 42 | 43 |  |  |  |
